Measured values: paper PMC6322912 (Biochemistry, 2018)

molecular target: T1, SAMHD1 (Homo sapiens, UniProt Q9Y3Z3); assay: Dose–response SAMHD1 dNTPase assay; assay type: biochemical; settings: not given
T1 sequence (Q9Y3Z3 whole entry): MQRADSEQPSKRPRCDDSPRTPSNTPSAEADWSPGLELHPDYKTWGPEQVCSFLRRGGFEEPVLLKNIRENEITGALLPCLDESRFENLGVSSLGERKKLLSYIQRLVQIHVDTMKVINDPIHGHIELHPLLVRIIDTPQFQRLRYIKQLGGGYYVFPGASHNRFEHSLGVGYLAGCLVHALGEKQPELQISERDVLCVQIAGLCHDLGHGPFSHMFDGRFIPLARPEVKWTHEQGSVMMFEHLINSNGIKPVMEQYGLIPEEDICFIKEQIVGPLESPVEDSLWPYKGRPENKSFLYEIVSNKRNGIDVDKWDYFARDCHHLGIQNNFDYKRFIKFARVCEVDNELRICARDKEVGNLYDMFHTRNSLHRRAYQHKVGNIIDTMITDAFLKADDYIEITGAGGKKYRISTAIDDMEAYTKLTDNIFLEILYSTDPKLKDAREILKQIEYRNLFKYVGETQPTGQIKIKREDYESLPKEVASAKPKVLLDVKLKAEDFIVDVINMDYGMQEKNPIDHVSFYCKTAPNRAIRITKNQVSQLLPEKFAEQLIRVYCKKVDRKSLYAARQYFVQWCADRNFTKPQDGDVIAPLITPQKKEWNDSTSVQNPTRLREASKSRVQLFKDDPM

| Structure (SMILES) | IC50 [µM] |
| --- | --- |
| Nc1cc(-c2ccncc2)c[nH]c1=O [Amrinone] | < 250 |
| CN1C[C@H](C(=O)N[C@]2(C)O[C@@]3(O)[C@@H]4CCCN4C(=O)[C@H](Cc4ccccc4)N3C2=O)C=C2c3cccc4[nH]cc(c34)C[C@H]21 [Ergotamine] | < 250 |
| CC[C@H](c1ccc(O)cc1)[C@@H](CC)c1ccc(O)cc1 [Hexestrol] | < 250 |
| N[C@@H](Cc1cc(I)c(Oc2cc(I)c(O)c(I)c2)c(I)c1)C(=O)O [L-Thyroxine] | < 250 |
| COC(=O)c1ccc(O)c2nc3c(C=O)c(O)cc(O)c3nc12 [Lomofungin] | < 250 |
| CC(C)(O)c1ccccc1CC[C@@H](SCC1(CC(=O)O)CC1)c1cccc(/C=C/c2ccc3ccc(Cl)cc3n2)c1 [Montelukast] | < 250 |
| CC1=C(CC(=O)O)c2cc(F)ccc2/C1=C\c1ccc([S+](C)[O-])cc1 (stereo not shown) [Sulindac] | < 250 |
| CC1=C(/C=C/C(C)=C/C=C/C(C)=C/C(=O)O)C(C)(C)CCC1 [retinoic acid] | < 250 |

same assay, conditions: 150 μM dCTP substrate; tetramer preformed with 10 μM GTP and 25 μM dATPαS

| Structure (SMILES) | Inhibition of preactivated SAMHD1 dCTPase activity |
| --- | --- |
| Nc1nc2c(ncn2[C@H]2C[C@H](O)[C@@H](COP(O)(=S)OP(=O)(O)OP(=O)(O)O)O2)c(=O)[nH]1 (stereo partly drawn) [dGTPαS, deoxyguanosine triphosphate α S] | inhibition |

same assay, conditions: read-out: SAMHD1 inhibition in dose–response dNTPase assays

| Structure (SMILES) | inhibition at 500 µM [%] |
| --- | --- |
| CCCCCOC(=O)Nc1nc(=O)n([C@@H]2O[C@H](C)[C@@H](O)[C@H]2O)cc1F [Capecitabine] | ~25 |
| Nc1nc2c(ncn2CCC(CO)CO)c(=O)[nH]1 [Penciclovir] | ~25 |
| CC(=O)CCCCn1c(=O)c2c(ncn2C)n(C)c1=O [Pentoxifylline] | ~25 |

molecular target: T1, SAMHD1; assay: b4NPP–SAMHD1 HTS; assay type: biochemical; settings: increasing concentrations of dGTP; normalized to no dGTP
How it was run: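 Recombinant SAMHD1 was expressed in E. coli BL21* as an MBP fusion, tag-cleaved, and purified by heparin and size-exclusion chromatography. Nucleotide was added, then 2 mM final b4NPP. A410 was read over 45 min; rates came from 0–20 min slopes, with no-enzyme baseline.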

| Structure (SMILES) | Inhibition of SAMHD1-mediated b4NPP hydrolysis |
| --- | --- |
| Nc1nc2c(ncn2[C@H]2C[C@H](O)[C@@H](COP(=O)(O)OP(=O)(O)OP(=O)(O)O)O2)c(=O)[nH]1 [dGTP] | completely inhibited |
